Test results as given in ChEMBL document CHEMBL1124663, “Design, synthesis, antineoplastic activity, and chemical properties of bis(carbamate) derivatives of 4,5-bis(hydroxymethyl)imidazole” (J Med Chem, 1989).

Tests used:
Type in all cases: functional
Mus musculus [1] = assay: The toxicity day was evaluated on day 5 for L1210 tumor cells of test animals dosed with 50 mg/kg of compound; 6/6
In short: (§1)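 L1210 leukaemia, 10^5 cells, implanted ip on day 0. Freshly prepared saline suspension dosed ip daily on days 1-5. Toxicity evaluated on day 5 as survivors over animals in the initial test group.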

Mus musculus [2] = assay: Body Weight Difference (BWD) of test animals administered with 12.5 mg/kg compound is determined on day 5 for P388 tumor cells
In short: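 P388 leukaemia: about 10^6 cells in ascitic fluid inoculated ip on day 0 (CD2F1 mice). Compound given ip in normal saline as a freshly prepared solution or suspension, once daily on days 1–5. Treated-minus-control body weight difference in g, taken as day 5 minus day 1 weight. Groups of six.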

Mus musculus [3] = assay: The percent of the median survival time of test mice compared to control mice, administered with 25 mg/kg compound on day 5 for L1210 tumor cells
In short: (§2)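 L1210 leukemia, 10^5 cells implanted ip on day 0. Drug given ip daily on days 1-5 as a saline suspension freshly prepared before each injection. Read-out is median survival of treated versus control mice (% T/C), and log cell kill is derived from it.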

Mus musculus [4] = assay: The toxicity day was evaluated on day 5 for L1210 tumor cells of test animals dosed with 25 mg/kg of compound; 6/6; in short: as §1
Mus musculus [5] = assay: Ability of 50 mg/kg of compound to kill L1210 tumor cells in mice is expressed as the log of the tumor cell population at the onset of treatment minus the log of the tumor cell population at the end of treatment; in short: as §2
Mus musculus [6] = assay: The percent of the median survival time of test mice compared to control mice is % T/C which refers to tumor size in this case. It is determined for mice administered with 60 mg/kg compound on day 11 for MX-1 tumor cells; settings: route intraperitoneal
In short: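 Human MX-1 mammary xenograft, a 1 mm3 (0.5 mg) tumor fragment implanted under the renal capsule of NCR-nu mice on day 0. Drug given ip as a fresh saline suspension on days 1, 5 and 9. Tumor size is assessed on day 11. A negative % T/C is percent shrinkage relative to the initial implant. Survivors in the toxicity group are […].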

Mus musculus [7] = assay: The toxicity day was evaluated on day 11 for MX-1 tumor cells of test animals dosed with 60 mg/kg of compound; 6/6
In short: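 Human MX-1 mammary tumour (1 mm3, 0.5 mg) implanted under the renal capsule of NCR-nu mice on day 0. Drug was given ip as a freshly made saline suspension on days 1, 5 and 9. Readout is survivors over initial group size.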

Mus musculus [8] = assay: The toxicity day was evaluated on day 5 for L1210 tumor cells of test animals dosed with 100 mg/kg of compound; 6/6; in short: as §1
Mus musculus [9] = assay: The toxicity day was […] for M5076 minus 1 tumor cells of test animals dosed with 100 mg/kg of compound; 10/10
In short: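 M5076 sarcoma, 10^6 cells, inoculated ip into B6C3F1 mice on day 0. Fresh saline suspension given ip every fourth day (days 1, 5, 9, 13). Toxicity survivors were scored on day 5 as survivors over initial group. Body-weight difference was day 14 minus day 1.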

With CNC(=O)OCc1nc(SC)n(C)c1COC(=O)NC the “Survivors / animals tested” value (Mus musculus [1]) was 6, the BWD (Mus musculus [2]) was -1.2 g and the T/C (Mus musculus [3]) was 111%. The “Survivors / animals tested” value (Mus musculus [4]) was 6, the KE (Mus musculus [5]) was -1.94 and the T/C (Mus musculus [6]) was -91%. For the same compound, the “Survivors / animals tested” value (Mus musculus [7]) was 6, the “Survivors / animals tested” value (Mus musculus [8]) was 6 and the “Survivors / animals tested” value (Mus musculus [9]) was 10.
